Test [1] relates to PC-3. Description: Cytotoxicity against human PC3 cells after 48 hrs by sulforhodamine B assay. In kind it is functional. As to conditions: PC-3, 48 h. Put shortly: (§1)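 Cells were grown in RPMI 1640 with 10% FBS and 2 mM L-glutamine, seeded at densities set by doubling time, and left 24 h before drug. Exposure was 48 h continuous at 0.1, 1, 10 and 100 µM, triplicate wells. Cells were fixed in cold 10% TCA for 60 min at 4 °C and stained with SRB. Bound dye was eluted with 10 mM Tris and read at 540 nm (690 nm reference). GI50 was the concentration halving net protein increase versus control.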

A short description of test [2]: Cytotoxicity against human AW8507 cells after 48 hrs by sulforhodamine B assay. The test is classed as functional. To be noted: AW8507, 48 h. The method in brief:
as §1

A short description of test [3]: Cytotoxicity against human AW13516 cells after 48 hrs by sulforhodamine B assay. In kind it is functional. The method in brief:
as §1

The subject of test [4] is A549. Description: Cytotoxicity against human A549 cells after 48 hrs by sulforhodamine B assay. The test is classed as functional. As to conditions: A549, 48 h. The method in brief:
as §1

The test system of test [5] is MCF7. Put plainly: Cytotoxicity against human MCF7 cells after 48 hrs by sulforhodamine B assay. The test is classed as functional. To be noted: MCF7, 48 h. The method in brief: as §1
Test [6] concerns KB. Put plainly: Cytotoxicity against human KB cells after 48 hrs by sulforhodamine B assay. In kind it is functional. The method in brief:
as §1

Test [7] concerns SiHa. Description: Cytotoxicity against human SiHa cells after 48 hrs by sulforhodamine B assay. In kind it is functional. Put shortly:
as §1

Test [8] has as its system COLO 205. Put plainly: Cytotoxicity against human Colo205 cells after 48 hrs by sulforhodamine B assay. The test is classed as functional. To be noted: COLO 205, 48 h. Put shortly:
as §1

Test [9] concerns ZR-75-1. Put plainly: Cytotoxicity against human Zr-75-1 cells after 48 hrs by sulforhodamine B assay. In kind it is functional. To be noted: ZR-75-1, 48 h. The method in brief: as §1
Test [10] relates to DNA. Put plainly: Binding affinity to calf thymus DNA at pH 7.0 at 20 uM after 36 hrs by thermal denaturation assay. In kind it is nucleic-acid assay. As to conditions: Bos taurus.
The test system of test [11] is A2780. Description: Cytotoxicity against human A2780 cells after 48 hrs by sulforhodamine B assay. In kind it is functional. As to conditions: A2780, 48 h. Put shortly:
as §1

The subject of test [12] is DNA. Put plainly: Binding affinity to calf thymus DNA at pH 7.0 at 20 uM after 18 hrs by thermal denaturation assay. In kind it is nucleic-acid assay. As to conditions: Bos taurus.
Test [13] relates to HOP-62. Put plainly: Cytotoxicity against human HOP62 cells after 48 hrs by sulforhodamine B assay. The test is classed as functional. As to conditions: HOP-62, 48 h. Put shortly:
as §1

For the compound `COc1cc2c(cc1OCCCCSc1nnc3n1S(=O)(=O)c1ccccc1N3C)N=C[C@@H]1CCCN1C2=O`, the GI50 was found to be 25500 nM in [1]; 2290 nM in [2]; 26600 nM in test [3]; 2280 nM in test [4]; 2290 nM in [5]; 26400 nM in test [6]. In addition, the GI50 in test [7] turned out to be 27000 nM; in test [8], 2110 nM; in test [9], 25900 nM; in test [11], 2170 nM. The ΔTm stood at 0.7 °C in test [10] and 0.5 °C in test [12].

Take `COc1cc2c(cc1OCCCCCSc1nnc3n1S(=O)(=O)c1ccccc1N3c1ccccc1)N=C[C@@H]1CCCN1C2=O`: the GI50 was 2350 nM in [13]; 2400 nM in [1]; 2480 nM in test [2]; 1780 nM in test [3]; 30300 nM in test [4]; 2460 nM in test [6]. Besides, the GI50 in [7] came to 2300 nM; in test [8], 25600 nM; in [9], 24000 nM; in [11] it was 2010 nM. In addition, the results for the thermal shift (ΔTm) in test [10] and in test [12] were 1.5 °C and 1.3 °C, respectively.

Take `COc1cc2c(cc1OCCCSc1nnc3n1S(=O)(=O)c1ccccc1N3C)N=C[C@@H]1CCCN1C2=O`: the GI50 in [13] is 2130 nM; in [1], 2150 nM; in [2], 2240 nM; in [3], 2240 nM; in test [4] it was 2290 nM; in [5], 2060 nM. Further, the GI50 came out at 2380 nM in [6]; 2120 nM in test [7]; 1930 nM in test [8]; 2190 nM in [9]; 1830 nM in test [11]. In addition, the ΔTm amounted to 1.7 °C in [10] and 1.5 °C in test [12].

`COc1cc2c(cc1OCCCCCSc1nnc3n1S(=O)(=O)c1ccccc1N3C)N=C[C@@H]1CCCN1C2=O`: the GI50 is 25500 nM in [1]; 220 nM in [2]; 1950 nM in [3]; 2450 nM in [4]; 25600 nM in [6]; 27900 nM in test [7]. In addition, the GI50 in [8] is 2190 nM; in test [9], 28500 nM; in [11] it was 1920 nM. The ΔTm was found to be 2.6 °C in [10] and 2.4 °C in test [12].

In the case of `COc1cc2c(cc1OCCCSc1nnc3n1S(=O)(=O)c1ccccc1N3c1ccccc1)N=C[C@@H]1CCCN1C2=O`, the GI50 amounted to 26000 nM in test [9] and 30000 nM in [11]. Also, the ΔTm was 1.5 °C in test [10] and 1.2 °C in test [12].

On to `COc1cccc2c1C(=O)c1c(O)c3c(c(O)c1C2=O)C[C@@](O)(C(=O)CO)C[C@@H]3O[C@H]1C[C@H](N)[C@H](O)[C@H](C)O1` [DOXORUBICIN], for which the GI50 was found to be 140 nM in test [13]; 170 nM in test [2]; 100 nM in test [3]; 170 nM in test [5]; 1720 nM in test [6]; 180 nM in test [7]. The GI50 in test [8] worked out at 140 nM; in test [11], 160 nM.

`COc1cc2c(cc1O)N=C[C@@H]1CCCN1C2=O`: the ΔTm in [10] and in test [12] was 0.7 °C in each case.

Regarding `COc1cc2c(cc1OCCCCSc1nnc3n1S(=O)(=O)c1ccccc1N3c1ccccc1)N=C[C@@H]1CCCN1C2=O`, the GI50 in [1] amounted to 28800 nM; in [2], 25800 nM; in [3], 1980 nM; in test [4], 29700 nM; in test [11] it was 2270 nM. Moreover, the ΔTm in [10] is 0.7 °C; in [12] it was 0.6 °C.

(Values after ChEMBL document CHEMBL1156549, “Synthesis, DNA-binding ability and evaluation of antitumour activity of triazolo[1,2,4]benzothiadiazine linked pyrrolo[2,1-c][1,4]benzodiazepine conjugates” (2008).)
